Reference: ChEMBL document CHEMBL1275461, “Early bactericidal activity and pharmacokinetics of the diarylquinoline TMC207 in treatment of pulmonary tuberculosis” (Antimicrob Agents Chemother, 2008)

Columns and labels:
[1] = system: Homo sapiens; experiment: Steady-state plasma concentration in pulmonary tuberculosis patient at 25 mg/kg, po once daily for 7 days by liquid chromatography-MS/MS analysis; format: ADME, organism-based; design: dose 25 mg/kg, route oral; settings: in vivo, 168 h
How it was run: (§1)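 Treatment-naïve smear-positive pulmonary TB patients, hospitalized; 7-day oral once-daily monotherapy, directly observed, within 30 min after breakfast. Heparinized plasma taken predose and 1, 2, 3, 4, 5, 6, 8, 12 and 24 h postdose on day 7, plus predose on days 5 and 6. Parent drug and N-monodesmethyl metabolite measured by validated LC-MS/MS. Noncompartmental parameters; AUC0-24 by linear trapezoidal rule.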

[2] = AUC (0 to 24 hrs) in pulmonary tuberculosis patient at 400 mg/kg, po once daily for 7 days by liquid chromatography-MS/MS analysis; format: ADME, organism-based; design: time < 24 hr, dose 400 mg/kg, route oral; settings: human, plasma
How it was run: (§2)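 Treatment-naïve, sputum smear-positive patients, hospitalized, took the drug orally once daily under direct observation within 30 min after breakfast. On day 7, heparinized plasma was drawn predose and at 1, 2, 3, 4, 5, 6, 8, 12 and 24 h for parent drug and M2 metabolite. Levels were measured by validated LC-MS/MS, and AUC0-24 was calculated noncompartmentally by the linear trapezoidal rule.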

[3] = system: Homo sapiens; experiment: Toxicity in pulmonary tuberculosis patient assessed as rash at 100 […], po once daily; format: organism-based; design: dose 100 mg/kg, route oral; settings: in vivo
[4] = system: Homo sapiens; experiment: Cardiotoxicity in pulmonary tuberculosis patient assessed as increase in QT interval at 400 mg/kg, po once daily for 7 days; format: toxicity, organism-based; design: dose 400 mg/kg, route oral; settings: in vivo, 168 h
[5] = system: Mycobacterium tuberculosis; experiment: Bactericidal activity against Mycobacterium tuberculosis in pulmonary tuberculosis patient assessed as reduction in sputum bacterial count at 25 […], po once daily measured after 4 days; format: functional
How it was run: (§3)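 Hospitalized treatment-naïve smear-positive patients took oral doses once daily, observed, after breakfast. Sputum was pooled over 16 h overnight at baseline, after each of the 7 dosing days, and on the night after the first standard-therapy dose. Sputum was stirred, digested with dithiothreitol for 20 min at room temperature, and diluted 10-fold. Dilutions were plated in quadruplicate on selective 7H11 agar and counted after 3-4 weeks at 37°C at 20-200 colonies. The read-out was change in log10 CFU/ml from baseline, with a count of 0 set to log 0.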

[6] = AUC (0 to 24 hrs) in pulmonary tuberculosis patient at 100 […], po once daily for 7 days by liquid chromatography-MS/MS analysis; format: ADME, organism-based; design: time < 24 hr, dose 100 mg/kg, route oral; settings: human, plasma; how it was run: as §2
[7] = system: Mycobacterium tuberculosis; experiment: Bactericidal activity against Mycobacterium tuberculosis in pulmonary tuberculosis patient assessed as reduction in sputum bacterial count at 25 […], po once daily measured after 2 days; format: functional; how it was run: as §3
[8] = system: Mycobacterium tuberculosis; experiment: Bactericidal activity against Mycobacterium tuberculosis in pulmonary tuberculosis patient assessed as reduction in sputum bacterial count at 400 mg/kg, po once daily measured after 5 days; format: functional; how it was run: as §3
[9] = system: Homo sapiens; experiment: Steady-state plasma concentration in pulmonary tuberculosis patient at 100 […], po once daily for 7 days by liquid chromatography-MS/MS analysis; format: ADME, organism-based; design: dose 100 mg/kg, route oral; settings: in vivo, 168 h; how it was run: as §1
[10] = system: Mycobacterium tuberculosis; experiment: Bactericidal activity against Mycobacterium tuberculosis in pulmonary tuberculosis patient assessed as reduction in sputum bacterial count at 25 mg/kg, po once daily measured after 6 days; format: functional; how it was run: as §3
[11] = AUC (0 to 24 hrs) in pulmonary tuberculosis patient at 25 mg/kg, po once daily for 7 days by liquid chromatography-MS/MS analysis; format: ADME, organism-based; design: time < 24 hr, dose 25 mg/kg, route oral; settings: human, plasma; how it was run: as §2
[12] = system: Mycobacterium tuberculosis; experiment: Bactericidal activity against Mycobacterium tuberculosis in pulmonary tuberculosis patient assessed as reduction in sputum bacterial count at 400 mg/kg, po once daily measured after 4 days; format: functional; how it was run: as §3
[13] = Drug uptake in pulmonary tuberculosis patient at 100 […], po once daily for 7 days by liquid chromatography-MS/MS analysis; format: ADME, organism-based; design: dose 100 mg/kg, route oral; settings: human, in vivo, read-out: Drug uptake; how it was run: as §1
[14] = system: Mycobacterium tuberculosis; experiment: Bactericidal activity against Mycobacterium tuberculosis in pulmonary tuberculosis patient assessed as reduction in sputum bacterial count at 100 […], po once daily measured on day 8 after starting standard TB therapy; format: functional; how it was run: as §3
[15] = Drug uptake in pulmonary tuberculosis patient at 25 mg/kg, po once daily for 7 days by liquid chromatography-MS/MS analysis; format: ADME, organism-based; design: dose 25 mg/kg, route oral; settings: human, in vivo, read-out: Drug uptake; how it was run: as §1
[16] = system: Mycobacterium tuberculosis; experiment: Bactericidal activity against Mycobacterium tuberculosis in pulmonary tuberculosis patient assessed as reduction in sputum bacterial count at 25 […], po once daily measured after 3 days; format: functional; how it was run: as §3
[17] = system: Mycobacterium tuberculosis; experiment: Bactericidal activity against Mycobacterium tuberculosis in pulmonary tuberculosis patient assessed as reduction in sputum bacterial count at 100 […], po once daily measured after 7 days; format: functional; how it was run: as §3
[18] = system: Mycobacterium tuberculosis; experiment: Bactericidal activity against Mycobacterium tuberculosis in pulmonary tuberculosis patient assessed as reduction in sputum bacterial count at 400 mg/kg, po once daily measured on day 8 after starting standard TB therapy; format: functional; how it was run: as §3
[19] = system: Homo sapiens; experiment: Toxicity in pulmonary tuberculosis patient assessed as diarrhea at 400 mg/kg, po once daily; format: organism-based; design: dose 400 mg/kg, route oral; settings: in vivo
[20] = system: Mycobacterium tuberculosis; experiment: Bactericidal activity against Mycobacterium tuberculosis in pulmonary tuberculosis patient assessed as reduction in sputum bacterial count at 100 […], po once daily measured after 1 day; format: functional; how it was run: as §3
[21] = Tmax in pulmonary tuberculosis patient at 25 mg/kg, po once daily for 7 days by liquid chromatography-MS/MS analysis; format: ADME, organism-based; design: dose 25 mg/kg, route oral; settings: human, in vivo; how it was run: as §1
[22] = system: Mycobacterium tuberculosis; experiment: Bactericidal activity against Mycobacterium tuberculosis in pulmonary tuberculosis patient assessed as reduction in sputum bacterial count at 100 […], po once daily measured after 5 days; format: functional; how it was run: as §3
[23] = system: Homo sapiens; experiment: Toxicity in pulmonary tuberculosis patient assessed as hemoptysis at 100 […], po once daily; format: organism-based; design: dose 100 mg/kg, route oral; settings: in vivo

Compound: COc1nc2ccc(Br)cc2cc1[C@@H](c1ccccc1)[C@@](O)(CCN(C)C)c1cccc2ccccc12 [BEDAQUILINE]
- Css [1]: 165.5 ng/mL
- AUC at 24 h [2]: 64800 ng·h/mL
- Activity [3]: 7%
- Time [4]: 18.8 ms
- log10CFU/ml [5]: -0.22
- AUC at 24 h [6]: 16000 ng·h/mL
- log10CFU/ml [7]: 0.02
- log10CFU/ml [8]: -0.45
- Css [9]: 667.7 ng/mL
- log10CFU/ml [10]: -0.06
- AUC at 24 h [11]: 3970 ng·h/mL
- log10CFU/ml [12]: -0.22
- concentration at 168 h [13]: 391 ng/mL
- log10CFU/ml [14]: -0.71
- concentration at 168 h [15]: 104 ng/mL
- log10CFU/ml [16]: -0.04
- log10CFU/ml [17]: -0.26
- log10CFU/ml [18]: -1.14
- Activity [19]: 7%
- log10CFU/ml [20]: -0.11
- Tmax [21]: 3.93 h
- log10CFU/ml [22]: -0.13
- Activity [23]: 6.3%
